Measurements as given in ChEMBL document CHEMBL2157889, “Design, synthesis and biological evaluation of heterocyclic azoles derivatives containing pyrazine moiety as potential telomerase inhibitors” (Bioorg Med Chem, 2012).

How the values were obtained:
BGC-823 = assay: Antiproliferative activity against human BGC823 cells after 48 hrs by MTT method; assay type: functional, cell-based; settings: BGC-823, 48 h
Method in brief: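 MTT assay. Cells were seeded at 10⁴ per well and held 24 h at 37 °C with 5% CO₂. […] After 48 h, 5 mg/mL MTT in PBS was added for 4 h. Formazan was dissolved in DMSO and absorbance read at 490 nm.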

HeLa = assay: Antiproliferative activity against human HeLa cells after 48 hrs by MTT method; assay type: functional, cell-based
[1] = Antiproliferative activity against human SW1116 cells after 48 hrs by MTT method; assay type: functional, cell-based; settings: SW 1116, 48 h
HepG2 [2] = assay: Antiproliferative activity against human HepG2 cells after 48 hrs by MTT method; assay type: functional, cell-based; settings: HepG2, 48 h
[3] = biological target: Telomerase reverse transcriptase (Homo sapiens, UniProt O14746); assay: Inhibition of telomerase in human HepG2 cells after 24 hrs by TRAP-PCR-ELISA assay; assay type: cell-based
Method in brief: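 Cells in serum/penicillin/streptomycin medium (37 °C, 5% CO₂) were seeded at 5×10⁴ per T25 flask and allowed to adhere. After 24 h treatment, cells were lysed in RIPA buffer on ice for 30 min and spun at 12,000 g for 20 min at 4 °C. For the kit-based TRAP-PCR-ELISA, PCR ran 94 °C 120 s, then 35 cycles of 94/50/72 °C. Product was hybridised to a DIG probe, captured via biotin-streptavidin, detected with peroxidase anti-DIG, and read at 490 nm.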

HepG2 [4] = assay: Induction of apoptosis in human HepG2 cells assessed as necrotic cells at 1 uM after 24 hrs by annexin VeFITC/PI-based flow cytometry (reference value: 0.7 %); assay type: functional
HepG2 [5] = assay: Induction of apoptosis in human HepG2 cells assessed as early apoptotic cells at 2 uM after 24 hrs by annexin VeFITC/PI-based flow cytometry (reference value: 3.28 %); assay type: functional
HepG2 [6] = assay: Induction of apoptosis in human HepG2 cells assessed as late apoptotic cells at 0.5 uM after 24 hrs by annexin VeFITC/PI-based flow cytometry (reference value: 6.84 %); assay type: functional
HepG2 [7] = assay: Induction of apoptosis in human HepG2 cells assessed as viable cells at 0.25 uM after 24 hrs by annexin VeFITC/PI-based flow cytometry (reference value: 89.18 %); assay type: functional; settings: HepG2, 24 h, read-out: Activity
HepG2 [8] = assay: Induction of apoptosis in human HepG2 cells assessed as early apoptotic cells at 0.5 uM after 24 hrs by annexin VeFITC/PI-based flow cytometry (reference value: 3.28 %); assay type: functional
HepG2 [9] = assay: Induction of apoptosis in human HepG2 cells after 24 hrs by annexin VeFITC/PI-based flow cytometry; assay type: functional, cell-based
HepG2 [10] = assay: Induction of apoptosis in human HepG2 cells assessed as late apoptotic cells at 2 uM after 24 hrs by annexin VeFITC/PI-based flow cytometry (reference value: 6.84 %); assay type: functional
HepG2 [11] = assay: Induction of apoptosis in human HepG2 cells assessed as early apoptotic cells at 0.25 uM after 24 hrs by annexin VeFITC/PI-based flow cytometry (reference value: 3.28 %); assay type: functional
HepG2 [12] = assay: Induction of apoptosis in human HepG2 cells assessed as viable cells at 1 uM after 24 hrs by annexin VeFITC/PI-based flow cytometry (reference value: 89.18 %); assay type: functional; settings: HepG2, 24 h, read-out: Activity
HepG2 [13] = assay: Induction of apoptosis in human HepG2 cells assessed as necrotic cells at 0.25 uM after 24 hrs by annexin VeFITC/PI-based flow cytometry (reference value: 0.7 %); assay type: functional
HepG2 [14] = assay: Induction of apoptosis in human HepG2 cells assessed as late apoptotic cells at 1 uM after 24 hrs by annexin VeFITC/PI-based flow cytometry (reference value: 6.84 %); assay type: functional
HepG2 [15] = assay: Induction of apoptosis in human HepG2 cells assessed as necrotic cells at 0.5 uM after 24 hrs by annexin VeFITC/PI-based flow cytometry (reference value: 0.7 %); assay type: functional
HepG2 [16] = assay: Induction of apoptosis in human HepG2 cells assessed as necrotic cells at 2 uM after 24 hrs by annexin VeFITC/PI-based flow cytometry (reference value: 0.7 %); assay type: functional
HepG2 [17] = assay: Induction of apoptosis in human HepG2 cells assessed as viable cells at 2 uM after 24 hrs by annexin VeFITC/PI-based flow cytometry (reference value: 89.18 %); assay type: functional; settings: HepG2, 24 h, read-out: Activity
HepG2 [18] = assay: Induction of apoptosis in human HepG2 cells assessed as viable cells at 0.5 uM after 24 hrs by annexin VeFITC/PI-based flow cytometry (reference value: 89.18 %); assay type: functional; settings: HepG2, 24 h, read-out: Activity
HepG2 [19] = assay: Induction of apoptosis in human HepG2 cells assessed as early apoptotic cells at 1 uM after 24 hrs by annexin VeFITC/PI-based flow cytometry (reference value: 3.28 %); assay type: functional
HepG2 [20] = assay: Induction of apoptosis in human HepG2 cells assessed as late apoptotic cells at 0.25 uM after 24 hrs by annexin VeFITC/PI-based flow cytometry (reference value: 6.84 %); assay type: functional

Telomerase reverse transcriptase, sequence (O14746 whole entry): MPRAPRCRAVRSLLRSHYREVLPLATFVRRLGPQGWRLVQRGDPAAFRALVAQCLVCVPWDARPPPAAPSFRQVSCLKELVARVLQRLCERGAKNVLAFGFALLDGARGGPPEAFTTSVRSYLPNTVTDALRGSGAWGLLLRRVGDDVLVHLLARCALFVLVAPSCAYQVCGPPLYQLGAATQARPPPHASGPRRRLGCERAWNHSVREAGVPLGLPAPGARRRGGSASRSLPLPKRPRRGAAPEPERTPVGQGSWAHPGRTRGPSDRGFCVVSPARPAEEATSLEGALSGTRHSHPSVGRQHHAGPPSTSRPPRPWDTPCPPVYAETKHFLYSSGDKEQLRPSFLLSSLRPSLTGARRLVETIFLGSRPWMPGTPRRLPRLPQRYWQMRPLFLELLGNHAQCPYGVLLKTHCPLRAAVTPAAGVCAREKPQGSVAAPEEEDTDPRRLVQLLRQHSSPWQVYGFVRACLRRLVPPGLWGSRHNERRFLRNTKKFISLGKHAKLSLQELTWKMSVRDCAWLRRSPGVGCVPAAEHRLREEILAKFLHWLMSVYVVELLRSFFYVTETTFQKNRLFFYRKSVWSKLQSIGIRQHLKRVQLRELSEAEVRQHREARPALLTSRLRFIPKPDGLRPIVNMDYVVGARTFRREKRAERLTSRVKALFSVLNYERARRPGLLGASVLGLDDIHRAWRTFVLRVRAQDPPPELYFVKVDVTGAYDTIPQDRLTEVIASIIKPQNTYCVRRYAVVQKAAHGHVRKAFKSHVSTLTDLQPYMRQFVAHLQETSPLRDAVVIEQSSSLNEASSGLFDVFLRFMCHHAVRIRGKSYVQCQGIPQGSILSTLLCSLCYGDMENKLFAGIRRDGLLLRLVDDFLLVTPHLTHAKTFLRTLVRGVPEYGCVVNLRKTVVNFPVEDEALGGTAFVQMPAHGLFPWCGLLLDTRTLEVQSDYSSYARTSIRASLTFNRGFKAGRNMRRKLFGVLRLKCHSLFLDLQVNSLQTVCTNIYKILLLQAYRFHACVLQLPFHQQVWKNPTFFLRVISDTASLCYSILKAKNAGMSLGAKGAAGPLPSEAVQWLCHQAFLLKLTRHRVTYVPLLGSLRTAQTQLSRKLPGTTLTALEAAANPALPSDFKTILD

SMILES	IC50 (BGC-823) [µM]	IC50 (HeLa) [µM]	IC50 [1] [µM]	IC50 (HepG2 [2]) [µM]	IC50 [3] [µM]	further results
Fc1ccc(CSc2nnc(-c3cnccn3)o2)c(F)c1	33	26.7	19.3	14.4		
Fc1ccc(CSc2nnc(-c3cnccn3)s2)cc1	29.3	> 50	17.1	10.1	12.1	
Fc1ccc(CSc2nnc(-c3cnccn3)s2)c(F)c1	14.5	20.9	5.18	9.63		
Clc1ccccc1CSc1nnc(-c2cnccn2)s1	20.3	28.9	7.53	10.8		
c1ccc(CSc2nnc(-c3cnccn3)n2-c2ccccc2)cc1	> 50	35.6	15.4	17.1		
Clc1ccc(CSc2nnc(-c3cnccn3)o2)cc1	30	24.6	17.3	11.5		
CN[C@@H]1C[C@H]2O[C@@](C)([C@@H]1OC)n1c3ccccc3c3c4c(c5c6ccccc6n2c5c31)C(=O)NC4 [STAUROSPORINE]	6.83					
O=c1[nH]cc(F)c(=O)[nH]1 [FLUOROURACIL]		3.25	2.41	1.3		
Clc1cccc(CSc2nnc(-c3cnccn3)n2-c2ccccc2)c1	20.3	13.5	6.61	19.6		
Clc1ccc(CSc2nnc(-c3cnccn3)n2-c2ccccc2)cc1	27.7	> 50	12.5	15.3	13.4	
Fc1ccccc1CSc1nnc(-c2cnccn2)s1	18.4	32.7	6.77	9.52		
Brc1ccccc1CSc1nnc(-c2cnccn2)s1	18.9	21.3	6.95	9.81	3.97	
Brc1ccccc1CSc1nnc(-c2cnccn2)n1-c1ccccc1	36.2	> 50	19.4	11.6		
Brc1ccc(CSc2nnc(-c3cnccn3)s2)cc1	25.2	12.4	1.47	0.78	1.24	Activity (HepG2 [4]): 4.18%; Activity (HepG2 [5]): 17.54%; Activity (HepG2 [6]): 24.02%; viability at 0.25 µM (HepG2 [7]): 85.3%; Activity (HepG2 [8]): 11.48%; Activity (HepG2 [9]): Dose-dependent effect; Activity (HepG2 [10]): 35.16%; Activity (HepG2 [11]): 4.36%; viability at 1 µM (HepG2 [12]): 50.3%; Activity (HepG2 [13]): 1.72%; Activity (HepG2 [14]): 30.6%; Activity (HepG2 [15]): 3.62%; Activity (HepG2 [16]): 2.82%; viability at 2 µM (HepG2 [17]): 44.5%; viability at 0.5 µM (HepG2 [18]): 60.9%; Activity (HepG2 [19]): 14.96%; Activity (HepG2 [20]): 8.62%
Fc1ccc(CSc2nnc(-c3cnccn3)n2-c2ccccc2)c(F)c1	17.8	12.5	4.65	10.4		
Fc1cccc(F)c1CSc1nnc(-c2cnccn2)n1-c1ccccc1	> 50	> 50	24.1	22.6	24.2	
Brc1ccc(CSc2nnc(-c3cnccn3)n2-c2ccccc2)cc1	19.8	8.63	6.21	11.4	7.13	
Fc1cccc(F)c1CSc1nnc(-c2cnccn2)s1	18.6	29.2	16.8	6.9		
